Compound activity (PubChem BioAssay)
This is a sample that favours compounds with a hit; in the whole collection about 4.5% have one here.
OX1R antag-1 = OX1R (human) antagonism; O43613; OX1R-expressing cells, FRET antagonist read-out; inhibition, % at 6.6 µM; actives 1.8% (n = 330,000); in the data active = inhibition mostly above about 38%, no sharp cut-off; inactive = mostly below about 40%;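 note: 0% = agonist challenge alone and 100% = reference antagonist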
OX1R antag-2 = antagonists of human orexin 1 receptor; CHO/OX1R cells, Fluo-8 calcium fluorescence, orexin A; inhibition, % at 5 µM; actives 0.43% (n = 330,000);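 active = inhibition above its plate's threshold, mean inhibition of all tested compounds on the plate plus 3 SD, cut at about 37% in these data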;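 note: 0% = orexin A challenge wells and 100% = SB-334867-A antagonist wells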
GPR7 antagonist = human neuropeptides B/W receptor 1 antagonism. GPR7-expressing cells, fluorescence antagonist assay. P48145. inhibition, % at 4.4 µM. actives 1.1% (n = 290,000). AID 1861; in the data active = inhibition above about 16%, passing the limit was not always enough;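 note: cells stimulated with the agonist NPW; 0% = agonist with vehicle and 100% = vehicle without agonist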
Target sequence (P48145 whole entry, looked up): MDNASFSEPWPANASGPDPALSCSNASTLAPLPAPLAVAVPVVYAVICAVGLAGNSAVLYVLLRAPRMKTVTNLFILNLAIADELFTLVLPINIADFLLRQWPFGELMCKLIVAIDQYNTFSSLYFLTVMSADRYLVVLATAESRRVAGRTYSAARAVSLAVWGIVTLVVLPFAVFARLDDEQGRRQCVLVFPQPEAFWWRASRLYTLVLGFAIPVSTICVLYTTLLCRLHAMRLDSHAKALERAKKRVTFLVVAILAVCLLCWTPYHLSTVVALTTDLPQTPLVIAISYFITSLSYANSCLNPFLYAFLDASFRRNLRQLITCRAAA
TAAR1 antagonist = antagonists of human TAAR1 | Q96RJ0 | CHO RD-HGA16 TAAR1, Fluo-8 calcium fluorescence, antagonist | inhibition, % at 3 µM | actives 1.5% (n = 360,000) | AID 624466;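 active = inhibition above a per-plate cutoff, the mean inhibition of test compounds on that plate plus 3 SD, cut at about 49% in these data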;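 note: 0% = DMSO plus EC80 beta-PEA response and 100% = DMSO alone without agonist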
Target sequence (Q96RJ0 whole entry, looked up): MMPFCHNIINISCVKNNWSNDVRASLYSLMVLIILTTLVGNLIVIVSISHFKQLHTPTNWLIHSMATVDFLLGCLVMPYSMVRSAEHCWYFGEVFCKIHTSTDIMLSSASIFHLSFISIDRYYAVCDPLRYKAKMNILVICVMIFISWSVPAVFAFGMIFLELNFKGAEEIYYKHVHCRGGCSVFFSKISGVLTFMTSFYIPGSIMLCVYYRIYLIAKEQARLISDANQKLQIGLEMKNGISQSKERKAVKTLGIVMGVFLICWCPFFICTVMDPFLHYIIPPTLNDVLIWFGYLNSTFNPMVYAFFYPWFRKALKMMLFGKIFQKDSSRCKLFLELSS
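Material: CHO RD-HGA16 cells bearing hTAAR1; compound dosing: one-point dosing, 3 µM nominal final; schedule: dye loading 75 min at 37 °C, then 30 min room temperature; measured by: calcium fluorescence with Fluo-8; control set: vehicle and agonist controls; replication: n of 1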
TAAR1 agonist = agonists of human TAAR1 | Q96RJ0 | activation, % at 3 µM | actives 0.99% (n = 360,000) | CHO RD-HGA16 TAAR1, Fluo-8 calcium fluorescence; vehicle wells 0%, saturating PEA agonist 100%;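 active = activation above the mean activation of all test compounds in the run plus 3 SD, cut at about 38% in these data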
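Test system: RD-HGA16 (CHO) cells co-expressing Gα16 and hTAAR1 / Benchmarks: DMSO vehicle as 0%, PEA at EC100 as 100% / Repeats: no replicates (n 1) / Measure: % activation from peak over basal fluorescence ratio, DMSO-to-PEA scaled / Timing: 17-24 h plating, Fluo-8 75 min 37 °C, 30 min RT / Technique: kinetic Fluo-8 calcium fluorescence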
CHO parental Ca = counter-screen for OX1R antagonists: effect in parental CHO cells | parental CHO-K1, ATP-induced calcium, Fluo-8 fluorescence | inhibition, % at 5.6 µM | actives 0.63% (n = 330,000) | AID 463079;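 active = inhibition above that plate's mean sample inhibition plus 3 SD, cut at about 26% in these data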;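 note: 0% = ATP-challenged DMSO wells and 100% = DMSO wells without ATP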
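Assay system: untransfected parental CHO cell line. Also added: ATP agonist challenge. Dosing: one dose, 5.6 µM nominal. Measured by: Fluo-8 fluorescence. Read-out: % inhibition. Benchmarks: ATP wells versus no-ATP DMSO wells. Repeats: no replicates.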
* marks the source's active call; other numbers are inactive results; · = no result given.

SMILES | OX1R antag-1 | OX1R antag-2 | GPR7 antagonist | TAAR1 antagonist | TAAR1 agonist | CHO parental Ca
C[C@H]1[C@@H](c2ccccc2)Oc2ccc(Cl)cc2S(=O)(=O)N1Cc1cccc(F)c1 | · | · | · | -43 | 8 | ·
CCN(C(=O)COC(=O)c1cccc(NS(=O)(=O)c2ccc(F)c(F)c2)c1)C1CCS(=O)(=O)C1 (centres undefined) | 5 | -29 | 6 | · | · | -6
CCCCn1c(N)c(N(CC(C)C)C(=O)COC(=O)C2(c3ccccc3)CC2)c(=O)[nH]c1=O | 4 | -32 | · | 10 | -2 | -23
CC(=O)c1cccc([N+](=O)[O-])c1 | 5 | -10 | · | 17 | 2 | -9
O=C(NN1c2ccccc2CCc2ccccc21)c1ccccc1Br | 66* | 13 | 3 | -4 | -2 | 4
CCOC(=O)c1sc(NC(=O)c2ccc(S(=O)(=O)N(C)C)cc2)nc1C | 20 | 0 | 1 | 1 | 4 | -5
NC(=O)c1nsc(C(=O)N(c2ccc3c(c2)OCCO3)C(C(=O)NCC2CCCO2)c2ccc(F)cc2)c1N (centres undefined) | -10 | -34 | -1 | 11 | -1 | -27
CCOC(=O)C1CCCN(c2cc(C)nc3cc(-c4ccc(F)cc4)nn23)C1 (centres undefined) | 12 | -45 | -2 | 28 | 43* | -21
O=C1C=C(Nc2ccccc2O)c2ccccc2C1=O | 58* | -3 | 3 | -7 | 2 | -9
O=C(Nc1nc2n(n1)C(c1ccccc1)C=C(c1ccccc1)N2)c1ccco1 (centres undefined) | 50* | -16 | -11 | 33 | 14 | -21
Cc1oc2c(c1C(=O)c1ccc(Cl)cc1)C(=O)C(=O)c1ccccc1-2 | · | · | 28* | 28 | 13 | ·
Nc1cc(OC(=O)c2ccc(F)cc2)nn1S(=O)(=O)c1ccccc1 | 28 | -21 | 14 | -15 | 9 | -27
COC(=O)[C@]12C[C@H](CC(=O)NCc3ccc(C)o3)C(=O)N(Cc3ccccc3)C1=C[C@H](C(C)(C)C)O[C@@H]2C | · | · | · | -44 | -2 | ·
CC1=NN(c2ccccc2)C(=O)/C1=C/C=C/C=C/N(C)C | 73* | 9 | 1 | 6 | 8 | 2
CN1CC(=O)NC1=NC(=O)c1ccc(Cl)c(S(=O)(=O)N2CCCCCC2)c1 | -4 | -16 | -6 | -2 | 12 | -11
COc1ccc(C)cc1NC(=O)C(=O)NNC(=O)COc1ccc(Cl)cc1 | 19 | 28 | -12 | -16 | 11 | 35*
CCc1ccc(N/C(SCc2ccccc2C)=C(/C#N)C(=O)NCc2ccco2)cc1 | 29 | -4 | -16 | 51* | 1 | 7
COc1ccc(S(=O)(=O)N(C(=O)c2ccco2)c2cc3sc(=O)oc3c3ccccc23)cc1 | 2 | 60* | -11 | 17 | 3 | 66*
COc1ccccc1NC(=S)NCc1ccc2c(c1)OCO2 | -2 | -16 | 7 | 5 | 0 | -5
O=C(Nc1cccc(O)c1)c1noc2c1CCc1ccccc1-2 | 37* | 40 | 6 | 21 | 13 | -15
Cc1ccc(S(=O)(=O)N(C(=O)c2ccco2)c2cc3sc(=O)oc3c3ccccc23)cc1 | 10 | 62* | 0 | -3 | 1 | 76*
CCN(C)C1CN(Cc2cn(Cc3cccc(C(F)(F)F)c3)nn2)S(=O)(=O)C1 (centres undefined) | · | · | · | -9 | 1 | ·
O=C(COC(=O)c1ccc(F)c([N+](=O)[O-])c1)NC(=O)NCc1ccccc1 | 33* | -1 | · | -3 | 6 | -3
O=C(NCc1cccs1)C1C(=O)Nc2ccccc2C(=O)N1Cc1ccccc1 (centres undefined) | · | · | · | -22 | 3 | ·
Fc1ccc2nc(C3CCCCN3Cc3nc(CC4CC4)no3)[nH]c2c1 (centres undefined) | 17 | -40 | 19* | -3 | 3 | -17
SMILES | OX1R antag-1 | OX1R antag-2 | GPR7 antagonist | TAAR1 antagonist | TAAR1 agonist | CHO parental Ca
O=C(NCCN1CCOCC1)c1cc(Cl)ccc1[N+](=O)[O-] | 51 | 8 | -10 | -4 | -1 | -3
C[C@@H]1CN([C@@H](C)CO)C(=O)c2cc(C#Cc3ccccc3)cnc2O[C@@H]1CN(C)Cc1ccccn1 | · | · | · | 6 | 2 | ·
COc1ccc(-n2ccnc(SCC(=O)NCc3ccc(C)cc3)c2=O)cc1Cl | 16 | -31 | · | -13 | 5 | -24
Cc1ccc(NC(=O)CN(C)C(=O)CSc2nc3ccccc3c(=O)n2CCO)cc1 | · | · | · | 8 | 1 | ·
CC(=O)Nc1nc(-c2ccc([N+](=O)[O-])cc2)cs1 | 23 | 0 | -4 | -12 | 5 | 2
COc1ccccc1OCCSc1nnnn1-c1ccc(C)cc1 | 16 | -41 | · | 19 | -1 | 40*
CN1CCN(S(=O)(=O)c2ccc3c(c2)oc(=O)n3C)CC1 | 10 | -5 | -19 | -2 | 0 | 0
O=C(Nc1ccc([N+](=O)[O-])cc1Cl)c1cc(Cl)ccc1O | 68* | 33 | · | -26 | 6 | 29
N=c1c(C(=O)NCc2ccc3c(c2)OCO3)cc2c(=O)n3ccccc3nc2n1CC1CCCO1 (centres undefined) | 69* | -31 | 22 | -18 | -2 | -19
CCCCn1c(N)c(N(CC(C)C)C(=O)CSc2nnc(C)n2-c2ccccc2)c(=O)[nH]c1=O | · | · | · | -15 | 1 | ·
CN1CCN(C(=O)c2ccc3c(c2)S(=O)(=O)c2ccccc2C3=O)CC1 | 76* | -7 | -1 | -15 | 2 | -8
COc1cc2sc3ccc(C#Cc4ccccn4)cc3c(=O)c2cc1OC | 41 | -12 | · | 24 | 9 | -20
C=CC[n+]1ccc(/C=C2\C=Cc3cc(C)ccc3N2CC)c2ccccc21 | · | · | 26* | · | · | ·
N#Cc1ccc(S(=O)(=O)N2CCCc3nc(-c4ccccc4)ccc32)cc1 | · | · | · | -1 | 0 | ·
Nc1nc(-c2ccccc2)c(N=Nc2cccnc2)s1 | 42 | -19 | -15 | -8 | 3 | 12
CC1CCCCC12NC(=S)N(c1ccccc1)N2 (centres undefined) | 9 | -22 | 1 | -10 | 2 | -15
Cn1c(=O)c2c(nc(NCc3ccc4c(c3)OCO4)n2Cc2ccc(F)cc2)n(C)c1=O | 13 | -33 | -7 | -1 | 18 | 22*
CCOc1ccc(CN(C)CC(=O)NCc2ccccc2Cl)cc1 | 19 | -29 | -6 | -22 | 2 | -12
CC(=O)N1CCN(C(=O)c2cc(C)oc2C)CC1 | 3 | 0 | · | -20 | 11 | -4
C=CCN1C(=O)c2n[nH]c(COC)c2C1c1ccc(F)cc1 (centres undefined) | · | · | · | -17 | 2 | ·
Cc1noc(C)c1CSCC(=O)OCC(=O)N1CC(=O)Nc2ccccc21 | 19 | -21 | -14 | -11 | 14 | -3
COc1ccc(-c2ccc(C(=O)NCc3ccc(N(C)C)cc3)c3occc23)c(C)c1 | · | · | · | 13 | 2 | ·
O=C1COc2ccc(S(=O)(=O)CCC(=O)N3CCN(c4cccc(Cl)c4)CC3)cc2N1 | 10 | -14 | -5 | 10 | 6 | 11
CC(=O)N1CCc2c(sc(NC(=O)C3CCCN3S(=O)(=O)c3cccs3)c2C(N)=O)C1 (centres undefined) | 39* | -5 | · | -4 | 2 | -14
